The array DNA melting data of Ke et al. (doi:10.1101/2024.01.08.574731)

Experiments:
[1] = folding enthalpy; higher = less favourable; fluorescence melt of hairpins on a sequencing array, two-state fit; conditions: sodium 0.088 M
Procedure, shortened: (§1)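 Bootstrapped two-state fits yielded melting temperature and folding enthalpy for library hairpins. Cy3 fluorescence, with annealed Cy3 and quencher oligos, was imaged on a sequenced MiSeq flow cell in 50 mM Na-HEPES pH 8.0, 25 mM NaCl in 2.5 °C steps up to 60 °C, and normalised to pre-quench Cy3 and to control constructs. Four replicates were combined by inverse variance, and fitted temperatures were raised by 9.35 °C to match UV melts.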

[2] = melting temperature; fluorescence melt of hairpins on a sequencing array, two-state fit, raised by 9.35 °C to match UV melts; conditions: sodium 0.088 M
Procedure, shortened: as §1

Sequence	folding enthalpy [1] [kcal/mol]	Tm [2] [°C]
GCGGTGCGAAAGCCCAGC ((.(.((....)).).))	-21.6	54.2
GATCAAGAATTTGATC ((((((....))))))	-30.8	49
GCCGGGCGAAAGCCCCGC ((.((((....)))).))	-16.2	54.4
GAGCGTGGAAACACGTTC ((.((((....)))).))	-24.7	52.5
GATCCAGGCGTGGATC ((((((....))))))	-40.9	53.6
GCAGGTGGAAACACCCGC ((.((((....)))).))	-23.4	50
GCCGGGCGAAAGCACTGC ((.(.((....)).).))	-18.6	50.8
GATGCTGGAAACAGTGTC ((..(((....)))..))	-26.2	37.8
GATCGCCAGAGCGATC ((((((....))))))	-37.6	68.3
GCGCACGAAAGTGTACGC ((((((....)))..)))	-23.8	53.5
GTTTCTGGAAACAGAGAC ((.((((....)))).))	-26.9	37.2
GATTGAGGAAACCCAATC (((((.(....).)))))	-29.2	35.1
GCACGGCGAAAGCATTGC (((..((....))..)))	-16.6	39.9
GCGTATGGAAACATACAC (.(((((....))))).)	-15.8	36.7
GATAGAGGAAACTCTACC (.(((((....))))).)	-12.6	23.5
GTTTTGGGAAACTAGAAC (((.(.(....).).)))	-7.83	23.7
TAATCGAAAGATTA (((((....)))))	-15.2	38.9
GATCATTGCCATGATC ((((((....))))))	-39.3	46.4
GCGATCGGAAACAATCGC (((((.(....).)))))	-37.6	48.1
GATCGGGTCCCGATC ((((((...))))))	-46.5	56.7
GCGATTTATCGC ((((....))))	-28.4	68.7
GAAGGACGAAAGTCGTTC (((.(((....))).)))	-37.1	51.9
GCGAACCATCGC ((((....))))	-18.7	47.7
GACCATCCGAAAGGAGTC (((..(((....))))))	-14.4	26.4

Sequence	folding enthalpy [1] [kcal/mol]	Tm [2] [°C]
GGTGCAGCGAAAGCTACC (((..(((....))))))	-13.6	39.1
GCGCCGCGAAAGCGTGGC ((..(((....)))..))	-14.9	51.7
GTTCTCGGAAACGAGAAC (((((((....)))))))	-34.5	65.7
GTAAGTGGAAACATTTAC ((((.((....)).))))	-25.6	32.3
GATCAGTGTCCTGATC ((((((....))))))	-36.2	49.6
GTTAAGGGAAACCCTAAC ((((.((....)).))))	-14.2	30.3
GGGTTAACGAAAGTTCCC (((..(((....))))))	-21.2	37.4
GCGAGCCCTCGC ((((....))))	-26	55
TGGCAGAAATGCCA (((((....)))))	-23.3	54.2
GATCAGTCTGCTGATC ((((((....))))))	-41.6	52.7
GGGCATCGAAAGATTCCC (((.(((....))).)))	-27.7	47.5
GCGAGTCATCGC ((((....))))	-24.8	67.8
GCGAATCTCGC ((((...))))	-19.7	47.4
GTAATAGCGAAAGCTTAC (((..(((....))))))	-12.6	30.2
GACGTAGGAAACTGTGTC (((..((....))..)))	-9.59	25.7
CGAGAGCGGAAACGCTCG (((..(((....))))))	-18.5	58.4
GCCCTTGGAAACGAGGGC (((((.(....).)))))	-41.4	57.5
GATCTCCAACGAGATC ((((((....))))))	-39.3	49.8
GTGCACGAAAGTGCGCAC ((((((....)))..)))	-10.5	58
GCAAGGCGAAAGCTTTGC ((((.((....)).))))	-39	63.9
GCCTTCGAAAGAATCGGC ((((((....)))..)))	-23.4	34.8
GGCCCCGGAAACGGAGCC (((.(((....))).)))	-31.1	56.6
GGTCAGGGAAACCTGATC (.(((((....))))).)	-27.2	48.5
GATCCCCTCGGGATC ((((((...))))))	-35.6	61.4

Sequence	folding enthalpy [1] [kcal/mol]	Tm [2] [°C]
GAGTTAGGAAACCAACTC (((((.(....).)))))	-32.5	35.4
GAGGCCGAAAGGCAACTC ((((((....)))..)))	-14.2	46.7
GCCCTAGGAAACTAGAGC ((.((((....)))).))	-25	34.3
GCCCCACGAAAGTGAGGC (((.(((....))).)))	-37.8	55.8
GTTTACGAAAGTAGAAC ((((((....))).)))	-11.3	27.2
GTATTTGGAAACAGATAC ((((.((....)).))))	-24.7	32.4
GGTCTCGAAAGAGCGACC ((((((....)))..)))	-18.1	37.3
GCCTTGTCGAAAGACGGC (((..(((....))))))	-18	47.8
GGACCTGGAAACGGGTCC (((((.(....).)))))	-45	58.3
CATCGGAAACGATG (((((....)))))	-25.8	53.5
GTCCCTCGAAAGAGGAC (((.(((....))))))	-14	51.3
GTTCCAGGAAACTGGAAC (((((((....)))))))	-42.2	60.4
GCTGGCGAAAGCCTCAGC ((((((....)))..)))	-14.7	46.6
GTAGGCCGAAAGGCTTAC (((.(((....))).)))	-21.2	55.4
GATCACCCGAGTGATC ((((((....))))))	-41.3	57
GTGTACGAAAGTAACAC ((((((....))).)))	-30	49.5
GCCTTGGAAACAAGGC ((((((....))))))	-34.6	67.8
GAGTTAGGAAACTAATTC ((.((((....)))).))	-23.9	27.9
GATCAGACCCTGATC ((((((...))))))	-33.4	47.7
GACACGCGAAAGCGCGTC (((.(((....))).)))	-25.2	63.9
GCGCAGCGAAAGCTTCGC (((.(((....))).)))	-36.1	51.4
GGATTCGGAAACGAGTCC (((.(((....))).)))	-35.7	51.1
GGAAGGGAAACCTTCC ((((((....))))))	-38	55.2
GATCCTCAGAAGGATC ((((((....))))))	-35.3	51

Sequence	folding enthalpy [1] [kcal/mol]	Tm [2] [°C]
GTATACGCGAAAGCGTAC (((..(((....))))))	-7.12	37.9
GCGTAAACGAAAGTTCGC (((..(((....))))))	-33.7	48.2
GAATACGAAAGTATTC ((((((....))))))	-34.4	55.5
GATCATCCCATGATC ((((((...))))))	-38.4	50.4
GCAAAGGGAAACCTTTAC (.(((((....))))).)	-15.8	28
GATCCGTTGACGGATC ((((((....))))))	-39.1	61.8
GATCACGCGAGTGATC ((((((....))))))	-33.8	68.8
GGGTATCCGAAAGGACCC (((..(((....))))))	-18.6	43.9
CGGTACGGAAACGTCCG (((.(((....))))))	-20.9	47.7
GGCGTCGAAAGACTGCC ((((((....))).)))	-36.4	57
GTTAGTGGAAACGTTAAC ((((..(....)..))))	-10.1	27.6
GATCCGGACCCGGATC ((((((....))))))	-36.9	61.1
GGTCCCGAAAGGGTGACC ((((((....)))..)))	-19.6	48
GCTCATACGAAAGTAAGC (((..(((....))))))	-9.13	28
GCCATAACGAAAGTTGGC (((..(((....))))))	-30.9	49.3
CGGCCGGAAACGGACCG ((((((....))).)))	-25	54.6
GGCGTTGGAAACAGCGTC (.((.((....)).)).)	-21.9	44.6
GATAGGCGAAAGCCAATC (((.(((....))).)))	-19	43
GGGGCCGAAAGGCTACCC ((((((....)))..)))	-14.8	53.2
GATCATTCTAATGATC ((((((....))))))	-31.9	49.4
GATCGCCGAAAGGCTATC (((.(((....))).)))	-20.4	42.1
